The test system of experiment [1] is CCRF-CEM. As to the kind of experiment: Cytotoxicity against human CCRF-CEM cells after 72 hrs by MTT assay. It counts as functional. Put shortly: (§1)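 Cells were grown in medium with 10% fetal calf serum, 2 mM L-glutamine, penicillin/streptomycin and 10 mM HEPES (pH 7.4). Compounds were made up as a 0.1 M DMSO stock and serially diluted in medium to five doses between 0.01 and 100. Exposure was 72 h at 37 °C in humidified 5% CO₂. Read-out was MTT colorimetric, giving GI50 as the concentration reducing growth by 50%.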
Background: Tetrazolium assays rely on reduction of a dye to a coloured formazan, in cell work by metabolically active cells.

Experiment [2] has as its system CCRF-CEM. As to the kind of experiment: Cell cycle arrest in human CCRF-CEM cells assessed as accumulation at S phase at 2.5 uM using propidium iodide staining by flow cytometry. In kind it is functional, cell-based. As to conditions: TDE = time-dependent effect. In a few lines: (§2)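 CCRF-CEM cells were seeded at 10⁶ cells/ml in complete medium and exposed to 2.5 µM for 24 h. Cells were pelleted (700 g, 6 min, 4 °C), washed in PBS and fixed in 70% ethanol at 4 °C for 20 min. They were then stained with PI (50 µg/ml) plus RNase at 37 °C for 30 min. DNA content was read by flow cytometry on 10,000 events to give phase percentages. Six independent experiments, duplicate wells, mean SD.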

A short description of experiment [3]: Cytotoxicity against human HTB-54 cells after 72 hrs by MTT assay. In kind it is functional. As to conditions: HTB-54, 72 h. In a few lines:
as §1

In a further experiment the test system is HT-29. As to the kind of experiment: Cytotoxicity against human HT-29 cells after 72 hrs by MTT assay. It counts as functional. As to conditions: HT-29, 72 h. In a few lines:
as §1

The subject of experiment [4] is CCRF-CEM. As to the kind of experiment: Cell cycle arrest in human CCRF-CEM cells assessed as accumulation at S phase after 24 hrs using propidium iodide staining by flow cytometry. In kind it is functional, cell-based. Put shortly: as §2
On the technique in general: A flow cytometer gives signals particle by particle.

The nature of experiment [5]: Cytotoxicity against human MEL-AC cells after 72 hrs by MTT assay. In kind it is functional. In a few lines: as §1
A further experiment concerns HeLa. As to the kind of experiment: Cytotoxicity against human HeLa cells after 72 hrs by MTT assay. In kind it is functional. Put shortly:
as §1

The next experiment concerns K562. Briefly: Cytotoxicity against human K562 cells after 72 hrs by MTT assay. In kind it is functional. The settings on record: K562, 72 h. Put shortly:
as §1

The subject of experiment [6] is CCRF-CEM. As to the kind of experiment: Cell cycle arrest in human CCRF-CEM cells assessed as accumulation at S phase at 2.5 uM after 24 hrs using propidium iodide staining by flow cytometry. It counts as functional, cell-based. In a few lines: as §2
Experiment [7] relates to CCRF-CEM. As to the kind of experiment: Induction of apoptosis in human CCRF-CEM cells at 2.5 uM after 24 hrs using V-FITC and propidium iodide staining by flow cytometry in presence of N-acetyl-cysteine.
For experiment [8], the system named is CCRF-CEM. As to the kind of experiment: Cell cycle arrest in human CCRF-CEM cells assessed as reduction of cell accumulation at G0/G1 phase at 2.5 uM after 24 hrs using propidium iodide staining by flow cytometry. In kind it is functional, cell-based. In a few lines:
as §2

The test system of experiment [9] is CCRF-CEM. Briefly: Induction of increase in ROS level in human CCRF-CEM cells at 2.5 uM after 24 hrs using CM-H2DCFDA fluorescent probe by flow cytometry. It counts as functional, cell-based. In a few lines: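 CCRF-CEM cells at 1×10⁶ cells/ml were cultured with or without 2.5 µM for 24 h. Cells (2×10⁶) were then loaded with 1 µM CM-H₂DCFDA for 60 min at 37 °C and fluorescence was read by flow cytometry. Results are expressed as fold over untreated cells, with 4-HPR as the positive control. Two independent experiments, triplicate wells, mean SD.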

Experiment [10] has as its system CCRF-CEM. Briefly: Induction of apoptosis in human CCRF-CEM cells at 6 uM after 48 hrs using V-FITC and propidium iodide staining by flow cytometry. It counts as functional. Put shortly:
(§3)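 CCRF-CEM cells were incubated with compound for 12 to 48 h. Cells (5×10⁵) were pelleted, washed in PBS and stained with annexin V-FITC plus propidium iodide for 15 min at 4 °C in the dark. Phosphatidylserine-exposing (apoptotic) cells were counted by flow cytometry. Five independent experiments, duplicate wells, mean SD.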

Experiment [11] concerns CCRF-CEM. Briefly: Induction of apoptosis in human CCRF-CEM cells at 6 uM after 12 hrs using V-FITC and propidium iodide staining by flow cytometry. It counts as functional. Put shortly:
as §3

For experiment [12], the system named is CCRF-CEM. As to the kind of experiment: Cell cycle arrest in human CCRF-CEM cells assessed as accumulation at sub-G1 phase at 2.5 uM after 24 hrs using propidium iodide staining by flow cytometry. It counts as functional, cell-based. Put shortly:
as §2

Structures are written as SMILES. Calls of active or inactive are those of the source. The calls are words filed in the database; no cut-off is given here.

For orientation: GI50 means the concentration at which growth is held to half of that of the control. High values mean less potent growth inhibition, low ones more potent growth inhibition. Consider `CN(Cc1ccccc1)S(=O)(=O)c1ccc2c(c1)S(=O)(=O)C=C2`, for which the GI50 in the experiment on CCRF-CEM [1] was determined as 630 nM; in experiment [3], 400 nM; with HT-29, 35000 nM; in experiment [5], 2300 nM; with HeLa, 10 nM; in the experiment on K562, 38100 nM. Besides, the values for the Activity result in the experiment on CCRF-CEM [2] and in the experiment on CCRF-CEM [4] were “tde” and “Dose-dependent effect”, respectively.

For `NC(=O)c1ccc2c(c1)S(=O)(=O)C=C2`, the GI50 in the experiment with CCRF-CEM [1] amounted to 3550 nM; in experiment [3] it was 220 nM; in the experiment on HT-29, 5190 nM; in experiment [5] it was 3520 nM; in the experiment with HeLa, 650 nM; in the experiment on K562, 7850 nM. In addition, the Activity entry is “tde” in the experiment on CCRF-CEM [2] and “Dose-dependent effect” in the experiment with CCRF-CEM [4].

With `O=S1(=O)C=Cc2ccc(O)cc21`, the GI50 turned out to be 19200 nM in the experiment with CCRF-CEM [1]; 7530 nM in experiment [3]; 2040 nM in the experiment on HT-29; 24000 nM in experiment [5]; 51100 nM in the experiment with K562. In addition, the Activity result in the experiment on CCRF-CEM [2] was “tde”; with CCRF-CEM [4] it was “Dose-dependent effect”.

Turning to `NS(=O)(=O)c1ccc2c(c1)S(=O)(=O)C=C2`, the GI50 in the experiment with CCRF-CEM [1] was determined as 2860 nM; in experiment [3] it was 5890 nM; in the experiment on HT-29, 8550 nM; in experiment [5], 7140 nM; in the experiment with HeLa, 2210 nM; in the experiment on K562, 29400 nM. The Activity result was “tde” in the experiment on CCRF-CEM [2] and “Dose-dependent effect” in the experiment on CCRF-CEM [4].

With `O=S1(=O)C=Cc2ccc(S(=O)(=O)NCc3ccccc3)cc21`, the GI50 was found to be 330 nM in the experiment on CCRF-CEM [1]; 700 nM in experiment [3]; 840 nM with HT-29; 400 nM in experiment [5]; 10 nM in the experiment with HeLa; 720 nM with K562. Besides, the Activity entry is “tde” with CCRF-CEM [2] and “Dose-dependent effect” in the experiment on CCRF-CEM [4].

Turning to `COc1ccc(NC(=O)c2ccc3c(c2)S(=O)(=O)C=C3)cc1`, the outcome in the experiment with CCRF-CEM [6], in the experiment on CCRF-CEM [7], with CCRF-CEM [8], with CCRF-CEM [9] and in the experiment with CCRF-CEM [12] was Active. For the same molecule, the GI50 was determined as 4 nM with CCRF-CEM [1]; 2 nM in [3]; 350 nM in the experiment with HT-29; 760 nM in experiment [5]; 3 nM in the experiment on HeLa; 47 nM in the experiment on K562. Further, the Activity result is “tde” in the experiment on CCRF-CEM [2], “Dose-dependent effect” in the experiment on CCRF-CEM [4], 83% in the experiment with CCRF-CEM [10] and 30.4% in the experiment with CCRF-CEM [11].

On to `CCCCNC(=O)c1ccc2c(c1)S(=O)(=O)C=C2`, for which the GI50 in the experiment with CCRF-CEM [1] is 280 nM; in experiment [3], 90 nM; in the experiment on HT-29, 2320 nM; in experiment [5], 1420 nM; in the experiment on HeLa, 80 nM; in the experiment on K562, 2730 nM. In addition, the Activity entry in the experiment with CCRF-CEM [2] was “tde”; in the experiment with CCRF-CEM [4], “Dose-dependent effect”.

On to `COc1ccc(CCNC(=O)c2ccc3c(c2)S(=O)(=O)C=C3)cc1`, for which the GI50 in the experiment on CCRF-CEM [1] came out at 730 nM; in experiment [3], 640 nM; in the experiment on HT-29, 2080 nM; in [5], 1320 nM; with HeLa, 40 nM; in the experiment with K562, 2660 nM. The figures for the Activity result in the experiment on CCRF-CEM [2] and in the experiment with CCRF-CEM [4] were “tde” and “Dose-dependent effect”, respectively.

On to `COc1ccc(CCNS(=O)(=O)c2ccc3c(c2)S(=O)(=O)C=C3)cc1`, for which the GI50 in the experiment on CCRF-CEM [1] worked out at 5 nM; in experiment [3] it was 620 nM; in the experiment on HT-29 it was 220 nM; in experiment [5], 1930 nM; in the experiment on HeLa it was 120 nM; in the experiment with K562, 6 nM. In addition, the Activity result with CCRF-CEM [2] is “tde”; with CCRF-CEM [4], “Dose-dependent effect”.

The values are drawn from ChEMBL document CHEMBL1212837, “Benzo[b]thiophene-6-carboxamide 1,1-dioxides: inhibitors of human cancer cell growth at nanomolar concentrations” (2010).
